Assay outcomes as filed in PubChem.
Rows were chosen to be rich in hits. Some 2.3% of all compounds tested hit in one or more screens of this group.
MEKK2 mut-MEK5: MEK5 binding signal on mutant MEKK2 PB1, primary screen, biochemical, multiplex bead flow cytometry, Alexa488-MEK5 | Alexa488-MEK5 binding to MEKK2 mutant | percent response, % at 10 µM | 290,000 compounds, 0.35% hits | AID 1530, 2009; in the data active = percent response above about 24%, passing the limit was not always enough
Arrestin-AP2 inh: inhibitors of beta-arrestin/AP2 binding, primary screen, biochemical, GPCR trafficking, flow cytometry; 340,000 compounds, 0.31% hits; beta-arrestin 1 C-terminal peptide binding to AP2 beta2-adaptin appendage (human); FITC-arrestin peptide / GST-AP2 beads; AP2 beta2 appendage carries R879A mutation; AID 504490, 2011; inhibition, % at 10 µM;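 active = inhibition above a set limit, near 3 SD of compounds lacking own fluorescence, cut at about 54% in these data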;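 also: plate controls were DMSO wells for no effect and 5 µM unlabelled arrestin peptide for full effect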
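Assay system: GST-AP2 R879A bound to glutathione beads, E. coli-expressed; Medium: PBS with 0.05% Tween 20 and 0.1% BSA; Also added: fluorescein-tagged arrestin peptide at 50 nM final; Timing: 12 min plus 1 h, RT; Measured by: flow cytometry, FL1 (488/535 nm); Evaluation: percent drop in bead-associated FITC signal.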
MEKK2 WT-MEK5: modulators of MEK5 binding to wildtype MEKK2, primary screen, biochemical, multiplex bead flow cytometry, Alexa488-MEK5 | binding response (% of control), % at 10 µM | Mitogen-activated protein kinase kinase kinase 2 (Homo sapiens), Q9Y2U5 | Alexa488-MEK5 binding to MEKK2 WT; actives lie on both sides | 290,000 compounds, 1.1% hits | AID 1531, 2009; in the data active = binding response below about 67% or above about 130%
MEKK3 PB1 HTS: modulators of MEKK3-MEK5 PB1 binding, primary screen, biochemical, wildtype MEKK3, multiplex bead flow cytometry, Alexa488-MEK5; bead-based flow cytometry, Alexa488-MEK5 binding to MEKK3; actives lie on both sides; 0 = blocked by unlabeled MEK5, 100 = vehicle; Mitogen-activated protein kinase kinase kinase 3 (Homo sapiens), Q99759; 290,000 compounds, 1.4% hits; binding response (% of control), % at 10 µM;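 active = binding response more than 3 SD above or below the average of its plate-row segment, actives on both sides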;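 also: Alexa488 bead fluorescence after subtracting the streptavidin-only scavenger bead signal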
Target sequence (Q99759 whole entry, looked up): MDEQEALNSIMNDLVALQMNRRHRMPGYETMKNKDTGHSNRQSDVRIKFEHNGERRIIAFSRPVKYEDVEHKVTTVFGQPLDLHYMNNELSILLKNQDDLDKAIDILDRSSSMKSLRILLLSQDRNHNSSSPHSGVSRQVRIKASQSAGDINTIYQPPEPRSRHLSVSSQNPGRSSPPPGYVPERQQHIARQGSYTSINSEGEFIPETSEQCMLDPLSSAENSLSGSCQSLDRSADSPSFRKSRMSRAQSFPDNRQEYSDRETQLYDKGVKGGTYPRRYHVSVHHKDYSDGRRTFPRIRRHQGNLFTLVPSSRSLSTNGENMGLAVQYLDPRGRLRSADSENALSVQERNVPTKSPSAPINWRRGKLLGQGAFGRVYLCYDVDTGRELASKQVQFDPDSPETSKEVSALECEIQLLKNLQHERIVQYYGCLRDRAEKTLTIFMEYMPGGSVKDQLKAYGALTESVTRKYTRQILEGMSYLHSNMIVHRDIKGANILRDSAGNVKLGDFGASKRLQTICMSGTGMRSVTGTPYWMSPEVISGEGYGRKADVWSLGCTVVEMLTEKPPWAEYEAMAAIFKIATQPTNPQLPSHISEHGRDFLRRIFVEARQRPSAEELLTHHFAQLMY
MEKK2wt confirm: modulators of MEK5 binding to wildtype MEKK2, confirmation, biochemical, single concentration, multiplex bead flow cytometry; AID 1892, 2009; shares compounds with MEKK3 PB1 HTS; Alexa488-MEK5 binding to MEKK2 WT; actives lie on both sides; 5,900 compounds, 2.4% hits; binding response (% of control), % at 10 µM; in the data active = binding response below about 16% or above about 210%; inactive = in between
MEKK2mut-MEK5: mutant MEKK2 PB1-MEK5 binding signal retest – biochemical, single concentration, multiplex bead flow cytometry, confirmation | 5,900 compounds, 2% hits | percent response, % at 10 µM | Alexa488-MEK5 binding to MEKK2 mutant | shares compounds with MEKK3 PB1 HTS; in the data active = percent response mostly above about 71%, no sharp cut-off; inactive = mostly below about 38%;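 also: higher means compound restores mutant binding toward wildtype level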
MEKK3-MEK5 inh: MEKK3 wild-type PB1 binding to MEK5, inhibitors, confirmation, biochemical, bead multiplex flow cytometry, single concentration, wildtype | shares compounds with MEKK3 PB1 HTS | Alexa488-MEK5 binding to MEKK3; stronger effect = lower value | binding response (% of control), % at 10 µM | 5,900 compounds, 1.8% hits | AID 1894, 2009;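 active = binding response below 72% of control, or above a set upper limit, though filed actives all read lower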;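 also: 100% = DMSO only wells and 0% = binding blocked by excess unlabeled MEK5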
* = called active by the depositor; nt = no result given; [ ] = remark or other dose.

SMILES	MEKK2 mut-MEK5	Arrestin-AP2 inh	MEKK2 WT-MEK5	MEKK3 PB1 HTS	MEKK2wt confirm	MEKK2mut-MEK5	MEKK3-MEK5 inh
COc1cc(NC(=O)c2ccccc2)c(OC)cc1NC(=O)CN1C(=O)N(C)C2(CCCCC2)C1=O	nt	-5	nt	nt	nt	nt	nt
O=[N+]([O-])c1cccc(N/N=C/c2cc([N+](=O)[O-])ccc2O)c1	5	8	115	139*	95	-2	96
C=CCn1c(SCC(=O)NC2CCCCC2)nnc1-c1cccnc1	0	2	101	97	nt	nt	nt
Cc1cc(C)c2sc(N(CCCN(C)C)C(=O)c3ccc(S(=O)(=O)N4CCc5ccccc5C4)cc3)nc2c1	nt	-13	nt	nt	nt	nt	nt
Cc1cc(=O)c2c(C)ccc(C)c2[nH]1	-25	0	85	74*[inhibitor]	103	2	105
Cc1ccc(S(=O)(=O)NCCCCCC(=O)N(C)C)cc1	-11	2	77	71*[inhibitor]	105	6	106
COc1ccc(C(=O)CSc2nnc(NC(=O)C3CC(=O)N(c4ccccc4)C3)s2)cc1 (configuration not stated)	1	-4	105	136*	104	9	104
Cc1sc2ncnc(Sc3nnnn3-c3ccccc3)c2c1C	-14	8	81	78*[inhibitor]	91	-14	95
CCOC(=O)N1CCC(N(CCN(C)C)C(=S)Nc2ccccc2OC)CC1	-4	3	101	97	nt	nt	nt
COc1ccc(C(CNC(=O)C(C)Oc2ccc(Br)cc2)N2CCCCC2)cc1 (configuration not stated)	nt	-1	nt	nt	nt	nt	nt
CCc1nc(CN2CCN(c3cc(C(F)(F)F)ccn3)CC2)c(C)[nH]1	-20	-13	94	93	nt	nt	nt
O=C(/C=C/c1ccccc1)Nc1ccc(CN2CCOCC2)cc1	10	-12	100	100	nt	nt	nt
CC1(C(=O)N/N=C/c2ccc([N+](=O)[O-])o2)CC1(Br)Br (configuration not stated)	1	-5	103	132*	101	-4	104
Cc1ccc2nc(N(CCCN(C)C)C(=O)c3sc4ccccc4c3Cl)sc2c1	9	9	155*	133*	184	54	109
CC1=CC(C)(C)N(C(=O)Nc2ccccc2)c2ccccc21	-15	7	48	43*[inhibitor]	97	3	95
CC(=O)OC(C(=O)NC1CCCCC1)c1ccncc1 (configuration not stated)	-15	5	83	75*[inhibitor]	98	-5	101
COc1ccc(NC(=O)CSc2nnc(Cn3cnc([N+](=O)[O-])n3)n2C)cc1	1	2	77	41*[inhibitor]	100	-3	101
COc1cccc(/C=N/NC(=O)C(=O)Nc2ccccc2OC(F)(F)C(F)F)c1	1	-5	111	149*	104	7	104
CCCn1c(N2CCN(C(=O)Nc3ccccc3)CC2)nc2ccccc21	-9	-10	85	90	nt	nt	nt
Cc1ccc(NC(=O)Cc2ccccc2F)cc1S(=O)(=O)N1CCCCCC1	nt	5	nt	nt	nt	nt	nt
COc1ccc([C@H]2CC(=O)C=C(/C=C/c3ccccc3)C2)cc1OC	nt	0	nt	nt	nt	nt	nt
O=C(/C=N/O)NCc1ccncc1	15	4	125	123*	96	-1	98
CS(=O)(=O)N(CC(=O)N1CCCCC1)c1ccc(Cl)c(C(F)(F)F)c1	2	2	71*[inhibitor]	97	98	0	101
Fc1ccccc1Cc1noc(CN(Cc2ccccn2)CC2CCCO2)n1 (configuration not stated)	5	-34	107	105	nt	nt	nt
CN(CCO)c1nc(N)c(C#N)c(CC#N)c1C#N	-2	4	89	92	nt	nt	nt
SMILES	MEKK2 mut-MEK5	Arrestin-AP2 inh	MEKK2 WT-MEK5	MEKK3 PB1 HTS	MEKK2wt confirm	MEKK2mut-MEK5	MEKK3-MEK5 inh
COc1cccc2cc(C(=O)NCC3CCCO3)c(=O)oc12 (configuration not stated)	nt	3	nt	nt	nt	nt	nt
COc1ccccc1CC(=O)NC1CC(C)(C)NC(C)(C)C1	nt	4	nt	nt	nt	nt	nt
CNC(=S)Nc1cc2oc3ccccc3c2cc1OC	1	-1	103	104	nt	nt	nt
CCCCNC(=O)CNC(=S)N(Cc1ccccc1F)C1CCCCC1	0	-20	112	131*	97	-2	102
CCOc1ccc2nc(N3CCCC(C(=O)NCCCN4CCCCC4)C3)sc2c1 (configuration not stated)	3	-9	109	98	nt	nt	nt
Clc1ccc(-c2cn3cc(Br)ccc3n2)cc1Cl	0	25	109	150*	93	-2	100
CCOC(=O)CCc1nc2ccccc2[nH]1	6	2	109	108	nt	nt	nt
CCOc1ccc(C(=O)Nc2sc3c(c2C(=O)OC)CC(C)(C)NC3(C)C)cc1	34	1	152*	105	137	13	100
CCOC(=O)C1CCN(CC(=O)c2ccc(O)c(C)c2O)CC1	-3	0	96	99	nt	nt	nt
Cc1cccc(CSc2nc3c(c(=O)[nH]2)CCC3)c1	3	5	115	134*	109	8	103
COc1ccc(-c2nc(CN3CCN(c4cc(C)nc(C)c4)CC3)c(C)o2)c2ccccc12	-6	10	158*	107	161	26	106
CC[C@]12c3[nH]c4ccc(OC)cc4c3CCN1C(=O)C(CC(=O)NCCc1ccccn1)C[C@@H]2C(=O)N1CCN(C(=O)c2ccco2)CC1 (some centres not stated)	nt	11	nt	nt	nt	nt	nt
COc1cnc(SCCC(F)=C(F)F)[nH]c1=O	-8	-12	94	103	nt	nt	nt
N=c1sccn1CC(=O)Nc1ccccc1Sc1ccccc1	45	10	178*	156*	106	0	99
N#CC(C#N)=CC1=C2OC(c3ccccc3)=CC(c3ccccc3)=C2CCC1	-12	9	72*[inhibitor]	74*[inhibitor]	75	-3	77
